RGS4 act = potentiators or activators of RGS4; HEK293 M3R/inducible RGS4, carbachol calcium flux Fluo4; active compounds read low; B-score at 10 µM; actives 0.92% (n = 310,000);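 active = B-score of the integrated calcium signal more than 4 SD below the library mean, with starting fluorescence not abnormally high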;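 also: negative B-score means reduced calcium response which marks RGS4 activation or potentiation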
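test system = M3R-expressing HEK293 line, RGS4 induced by doxycycline | probe or stimulus = carbachol at ECmax as muscarinic agonist stimulus | timing = dye loading 30 min 37 °C, buffer rest 30 min RT | signal = calcium dye Fluo4 fluorescence | evaluation = B score from integrated fluorescence ratio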
MrgX1 allo act = human MrgX1 positive allosteric modulation, primary screen. Q96LB2. MrgX1-HEK293, Fluo-4 calcium flux, FDSS; active compounds read high. B-score at 10 µM. actives 0.63% (n = 310,000). AID 588675;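 active = plate-corrected calcium response at least 3 library SD above typical, normal starting fluorescence, not activating the receptor alone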;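 also: compound read alongside a low EC10 to EC30 dose of BAM8-22 agonist; peak minus trough fluorescence over baseline measured at the second addition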
Target sequence (Q96LB2 whole entry, looked up): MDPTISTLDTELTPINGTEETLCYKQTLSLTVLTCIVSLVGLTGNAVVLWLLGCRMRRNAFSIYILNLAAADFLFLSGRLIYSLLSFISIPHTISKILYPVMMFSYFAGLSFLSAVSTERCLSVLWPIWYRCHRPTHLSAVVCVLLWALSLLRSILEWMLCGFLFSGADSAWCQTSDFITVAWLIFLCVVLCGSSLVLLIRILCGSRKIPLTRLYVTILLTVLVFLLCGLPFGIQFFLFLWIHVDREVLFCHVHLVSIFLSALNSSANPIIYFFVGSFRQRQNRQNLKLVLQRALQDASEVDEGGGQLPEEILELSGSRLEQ
MrgX1 antag = human MrgX1 receptor antagonism, primary screen. Q96LB2. MRGX1-HEK293 calcium flux, Fluo-4, BAM8-22 antagonism; active compounds read low. B-score at 10 µM. actives 1.3% (n = 310,000);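 active = calcium-response B-score plate-corrected more than 3 library SD below zero, starting fluorescence within 5 deviations, no agonist response on first addition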;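 also: peak minus trough fluorescence over baseline after final BAM8-22 challenge near maximal dose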
RGS4 inh = human RGS4 inhibition. HEK293 M3R/RGS4 inducible, Fluo-4 calcium flux; active compounds read high; triggered by carbachol at its EC20. B-score at 10 µM. actives 0.45% (n = 310,000);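 active = B-score, a plate-corrected calcium signal, over three deviations above library mean, with baseline fluorescence within five deviations of library mean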;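 also: RGS4 expression induced by doxycycline in cells with stable M3 receptor; B-score is computed from the integrated fluorescence ratio over baseline after carbachol; higher B-score means a larger calcium signal and so more RGS4 inhibition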
Target sequence (P49798 whole entry, looked up): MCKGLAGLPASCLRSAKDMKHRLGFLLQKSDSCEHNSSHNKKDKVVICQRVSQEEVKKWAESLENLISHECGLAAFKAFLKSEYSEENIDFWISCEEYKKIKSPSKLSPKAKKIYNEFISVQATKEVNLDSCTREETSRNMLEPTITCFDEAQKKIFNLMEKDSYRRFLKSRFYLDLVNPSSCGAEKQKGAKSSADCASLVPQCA
MrgX1 ag = agonists of human MrgX1 receptor. actives 0.44% (n = 310,000). B-score at 10 µM. MrgX1-HEK293 cells, Fluo-4 calcium fluorescence, agonist mode; active compounds read high. Q96LB2;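 active = calcium response B-score plate-corrected fluorescence ratio at least 3 library SD, with starting fluorescence B-score inside 5 SD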
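times = overnight plating, then 30 min 37 °C plus 30 min room-temperature dye loading | assay system = stable human MrgX1 HEK293 cell line | input = fifteen thousand cells per well | signal = kinetic calcium dye fluorescence, Fluo-4 NW | dosing = compound delivered in addition one of three | read-out = B-scored fluorescence response ratio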
Each line names hits and unclear results; the compound was inactive in the other large screens. Compounds with a hit are over-represented: about 3.5% of the library has one in this group of screens.

CC1=Nc2ccccc2/C1=C/c1sc(=N)n(-c2nccs2)c1O	MrgX1 ag 46
N/C(=N\OC(=O)COc1ccc(Br)cc1)c1ccncc1	MrgX1 antag -5.98
CCn1c(=O)c([N+](=O)[O-])c(NCC(O)c2ccccc2)c2ccccc21 (stereo not drawn)	none
O=C(/C=C1\SC(=O)N(CC(=O)Nc2ccc(Cl)cc2)C1=O)Nc1ccc(F)cc1	none
COc1cc(C(=O)NNC(=O)CNC(=O)c2ccc(Br)o2)cc(OC)c1OC	none
COc1cc(CNn2cn[nH]c2=S)cc(Cl)c1OCc1ccccc1	none
CCCCC(=O)N/N=C(\C)c1cccc(NC(=O)C2CC2)c1	MrgX1 antag -5.6
CCOC(=O)CSc1nc2sc3c(c2c(=O)n1C1CCCCC1)CCN(C)C3	RGS4 act -10
COC(=O)c1ccc(Oc2c(Cl)cccc2[N+](=O)[O-])cc1	MrgX1 allo act 8.6
Fc1ccc(-c2cc(C(F)(F)F)nc(-n3cncn3)n2)cc1	none
CC(C)c1nn2c(N)c(/C=C3\C=Nc4ccccc43)c(=O)nc2s1	MrgX1 allo act 13.2
CN(C)N1C(N)=C(C#N)C(c2cccnc2)C2=C1CC(C)(C)CC2=O (stereo not drawn)	MrgX1 antag -4.8
Cc1ccc(C(=O)O)cc1-c1ccc(C=C2C(=O)c3ccccc3C2=O)o1	MrgX1 ag 41
CC(=O)c1ccc(S(=O)(=O)Nc2ccc(C(=O)NCC(c3cccs3)N3CCOCC3)cc2)cc1 (stereo not drawn)	none
Cc1ccc(S(=O)(=O)c2nnn3c2nc(NC2CCN(Cc4ccccc4)CC2)c2ccccc23)cc1C	MrgX1 allo act 8.27, MrgX1 antag -11
O=C(N/N=C/c1cc(Cl)cc([N+](=O)[O-])c1O)c1cc(-c2ccccn2)nc2ccccc12	MrgX1 antag -5.5
Nc1nnnn1/N=C/c1cc(Cl)ccc1O	none
O=C(/C=C/c1ccccc1Br)c1ccc2c(c1)OCO2	RGS4 act -11
O=c1c2ccc(Cl)cc2nc(-c2ccc([N+](=O)[O-])cc2)n1O	MrgX1 ag 54
NC(=S)N/N=C\c1ccccc1OCc1ccccc1	MrgX1 antag -8.7
N#Cc1c(OCC(=O)c2ccccc2)nc2c(c1-c1ccco1)CCc1ccccc1-2	none
CCCCC(C(=O)NC1CCCC1)N(C(=O)c1snc(C(N)=O)c1N)c1ccc(F)cc1 (stereo not drawn)	none
CC(C)(C)C1CCc2c(C(=O)NNC(=O)CCCC(=O)O)csc2C1 (stereo not drawn)	none
CC(=O)COc1cc(C)cc2oc(=O)cc(-c3ccccc3)c12	none
CSc1ccccc1C(=O)N1CCc2ccccc2C1	none
COc1ccc(CCNC(=O)c2ccc3c(c2)NC(=O)C(CSCc2cc(C)ccc2C)N3)cc1OC (stereo not drawn)	MrgX1 ag 28
CCOC(=O)c1cnc2c(C(=O)OC)cccc2c1NCc1cccnc1	RGS4 act -7
Cc1c(C(=O)OCC(=O)N2C(C)CCCC2C)oc2ccccc12 (stereo not drawn)	none
O=[N+]([O-])c1ccc(O)c(CN2CCCCCC2)c1	none
O=C(NCCCN1CCOCC1)C(=O)N/N=C/c1c2ccccc2cc2ccccc12	RGS4 act -9.24
CCC(=O)c1ccc(OCCn2cnc3ccccc32)cc1	none
CCSc1nnc2c(n1)[nH]c1c(C)cccc12	none
C(C#CCCCCCCCCC[n+]1ccccc1)#CCCCCCCCCC[n+]1ccccc1	RGS4 act -12.2
CC(C)Oc1ccc(C(=O)NC2(C(F)(F)F)NC(=O)N(CCCc3ccccc3)C2=O)cc1 (stereo not drawn)	RGS4 act -7.1
O=c1ccc2c([nH]1)CCCCCCCCCC2	none
O=[N+]([O-])c1ccc(/C=N/Nc2nc(N3CCCCC3)nc(N3CCCCC3)n2)cc1	none
Cc1oc(-c2cccc(Cl)c2)nc1CN1CCCC(C(=O)NC(C)c2ccc3c(c2)OCCO3)C1 (stereo not drawn)	RGS4 act -6.96
FC(F)(F)c1cccc(NC(=S)Nc2ccc(Cl)c(Cl)c2)c1	MrgX1 antag -8.45
Nc1nc2c(ncn2[C@H]2C[C@H](O)[C@@H](CO)O2)c(=O)[nH]1	none
O=C(Nc1ccc(OC(F)(F)F)cc1)c1[nH]ncc1[N+](=O)[O-]	none
C#CCOCCOCCOCCNc1nc(N2CCN(C(=O)[C@H](C)n3cc(CCCN=C(N)N)nn3)CC2)nc(N2CCN(C(=O)[C@H](C)n3cc(CCCN=C(N)N)nn3)CC2)n1	MrgX1 allo act 8.4
CCNc1nc(CSc2ccccc2)nc2sc(C)c(C)c12	none
O=C1/C(=C/c2cccs2)CCC/C1=C\c1cccs1	none
Cc1cccc(C(=O)NCC(=O)OCC(=O)c2ccc(Cl)s2)c1	none
COc1cccc(NC(=O)c2nc(SC)ncc2Cl)c1	none
Cc1cc(C(=O)NNS(=O)(=O)c2ccc(F)cc2)nn1C(C)(C)C	none
CCOC(=O)CN(C(=O)CNC(=O)c1ccco1)C(C(=O)NC1CCCC1)c1ccccc1OCC (stereo not drawn)	MrgX1 antag -5.4
CC1=NNC(=O)/C1=C\c1cn(-c2ccccc2)nc1-c1cccs1	MrgX1 antag -6.5
CN=c1scc(-c2cccs2)n1/N=C/c1ccccc1O	MrgX1 allo act 7.38
CC(C)N1CCc2c(sc(NC(=S)NC(=O)c3ccccc3)c2C#N)C1	none
N#CC1=C(N)n2c(s/c(=C\c3cccs3)c2=O)=C(C#N)C1c1cccs1 (stereo not drawn)	MrgX1 antag -7.4
COc1cc([N+](=O)[O-])ccc1NC(=O)COC(=O)C=C(C)C	none
CCc1ccc(N2CCN(C(=O)N3CCOCC3)CC2)cc1	none
CCCCCCOC1(c2ccccc2)OC(=O)c2ccccc21 (stereo not drawn)	RGS4 act -6.96
Cc1ccc(NS(=O)(=O)c2cccc(C(=O)NNC(=O)c3cccn3C)c2)c(C)c1	MrgX1 antag -6.7
CN(C)CCCN(C(=O)c1ccc(C(=O)c2ccccc2)cc1)c1nc2cc3c(cc2s1)OCCO3	RGS4 act -8.83
Cn1cc(/C=C2\SC(=S)N(NC(=O)c3ccccc3Cl)C2=O)c2ccccc21	none (no result: RGS4 act, RGS4 inh)
Cc1nc(N2CCCCC2)c2c(C)c(C(=O)Nc3ccc4c(c3)OCCO4)sc2n1	RGS4 act -7
CC(=N)c1c(O)c2ccccc2oc1=O	none
Cc1ccc(C)c(C(=O)COC(=O)CCCC(=O)Nc2cc(C(F)(F)F)ccc2Cl)c1	MrgX1 antag -7.01
CCCOc1ccc(C(=O)N/N=C/c2ccc(-c3ccc(S(=O)(=O)Nc4ncccn4)cc3)o2)cc1	MrgX1 ag 29
C[C@]12CC(O)C3C(CCC4=CC(=O)CC[C@@]43C)C1CCC2c1csc(-c2ccccc2)n1 (stereo partly drawn)	RGS4 act -9.61
Cc1c(Cl)cccc1NC(=O)COC(=O)c1c2c(nc3ccccc13)CCN(Cc1ccccc1)C2	none
Cc1cc[n+](CC[n+]2ccc(C)cc2)cc1	none
O=C1Nc2ccccc2N(O)N1c1ccc(Cl)cc1	none
Cc1ccc(Sc2ccc(CN3CCCCC3)cc2[N+](=O)[O-])cc1	none
